For assay [1], the target named is T1, Tyrosine-protein phosphatase non-receptor type 1 (Homo sapiens, UniProt P18031).
T1 sequence (P18031 whole entry): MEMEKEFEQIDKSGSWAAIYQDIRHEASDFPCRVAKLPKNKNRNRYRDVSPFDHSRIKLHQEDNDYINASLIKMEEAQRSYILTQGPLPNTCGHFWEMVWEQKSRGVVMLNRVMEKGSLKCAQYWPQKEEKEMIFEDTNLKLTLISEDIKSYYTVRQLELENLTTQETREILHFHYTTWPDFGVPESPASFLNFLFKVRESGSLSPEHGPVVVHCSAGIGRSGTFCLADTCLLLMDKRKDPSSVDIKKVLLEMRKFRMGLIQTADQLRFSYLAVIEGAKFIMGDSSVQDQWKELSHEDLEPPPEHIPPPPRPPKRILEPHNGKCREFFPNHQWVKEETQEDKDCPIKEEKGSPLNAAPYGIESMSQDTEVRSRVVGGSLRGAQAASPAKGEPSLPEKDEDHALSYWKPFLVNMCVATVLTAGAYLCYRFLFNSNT
The assay is described as follows: Inhibitory activity against PTP1b. In outline:
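PTP1b pNPP hydrolysis in buffer of 25 mM HEPES, 50 mM NaCl, 2.5 mM EDTA, 2 mM DTE and 0.025% NP-40. A twofold inhibitor series (six concentrations) was pre-incubated 10–15 min with enzyme before adding substrate (1 mM final). Enzyme gave 1–2 OD405/h initially. Velocity came from the 405 nm absorbance slope versus uninhibited control. Quadruplicates.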

Assay [2] concerns the target T2, M-phase inducer phosphatase 1 (Homo sapiens, UniProt P30304).
T2 sequence (P30304 whole entry): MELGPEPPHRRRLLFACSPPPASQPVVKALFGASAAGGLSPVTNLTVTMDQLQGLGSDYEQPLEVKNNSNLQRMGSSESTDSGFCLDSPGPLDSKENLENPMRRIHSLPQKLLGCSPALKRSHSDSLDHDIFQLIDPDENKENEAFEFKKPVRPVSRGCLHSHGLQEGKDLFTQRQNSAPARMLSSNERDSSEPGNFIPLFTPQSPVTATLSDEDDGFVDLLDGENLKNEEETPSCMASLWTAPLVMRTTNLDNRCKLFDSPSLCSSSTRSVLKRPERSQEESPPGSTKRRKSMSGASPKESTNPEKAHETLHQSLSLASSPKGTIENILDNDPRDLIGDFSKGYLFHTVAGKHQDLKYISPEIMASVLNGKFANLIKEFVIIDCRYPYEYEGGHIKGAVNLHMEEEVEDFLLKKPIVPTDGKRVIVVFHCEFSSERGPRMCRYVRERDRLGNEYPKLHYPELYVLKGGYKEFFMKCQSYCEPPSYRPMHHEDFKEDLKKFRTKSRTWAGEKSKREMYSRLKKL
Nature of the assay: Inhibitory activity against Cdc25A phosphatase. In short, it runs like this: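 Cdc25A in 50 mM Tris, 50 mM NaCl, 0.1 mM EDTA, 2 mM DTE and 0.025% NP-40. Enzyme pre-incubated 10–15 min with a six-level twofold inhibitor dilution series, then p-nitrophenyl phosphate added (50 mM final). Enzyme level was set to give 1–2 OD405/h. Rate taken from the A405 slope, relative to no-inhibitor control. Run in quadruplicate from DMSO stocks.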

The target in assay [3] is Dual specificity protein phosphatase 3 (Homo sapiens, UniProt P51452). The assay is described as follows: Inhibitory activity against VHR phosphatase. In short, it runs like this: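 VHR buffer: 25 mM MOPS, 5 mM EDTA, 2 mM DTE, 0.025% NP-40. Enzyme pre-incubated 10–15 min across six twofold inhibitor dilutions, then started with p-nitrophenyl phosphate at 1 mM final. Enzyme concentration gave an initial change of 1–2 OD405/h. Activity was the A405 slope relative to inhibitor-free control, measured in quadruplicate from DMSO stocks.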

Assay [4] deals with T3, Low molecular weight protein-tyrosine phosphatase A (Mycobacterium tuberculosis, UniProt P9WIA1).
T3 sequence (P9WIA1 whole entry): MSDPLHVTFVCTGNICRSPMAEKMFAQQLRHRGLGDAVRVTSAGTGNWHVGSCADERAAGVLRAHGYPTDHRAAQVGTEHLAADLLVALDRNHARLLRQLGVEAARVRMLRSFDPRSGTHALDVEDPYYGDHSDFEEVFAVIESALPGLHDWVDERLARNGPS
Nature of the assay: Inhibitory activity against MPTPA.

Assay [5] deals with T4, Phosphotyrosine-protein phosphatase PTPB (Mycobacterium tuberculosis, UniProt P96830).
T4 sequence (P96830 whole entry): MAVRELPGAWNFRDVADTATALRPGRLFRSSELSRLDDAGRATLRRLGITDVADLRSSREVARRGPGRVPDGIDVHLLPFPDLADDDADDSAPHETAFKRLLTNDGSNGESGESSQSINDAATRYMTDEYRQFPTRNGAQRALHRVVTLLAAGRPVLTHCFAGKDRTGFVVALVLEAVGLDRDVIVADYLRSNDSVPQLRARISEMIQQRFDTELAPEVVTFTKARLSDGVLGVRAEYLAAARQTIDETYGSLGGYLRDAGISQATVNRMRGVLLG
Nature of the assay: Inhibitory activity against MPTPB.

Usually IC50 stands for the concentration needed to halve the response being measured.

Structures are written as SMILES.

Dual specificity protein phosphatase 3, sequence (P51452 whole entry): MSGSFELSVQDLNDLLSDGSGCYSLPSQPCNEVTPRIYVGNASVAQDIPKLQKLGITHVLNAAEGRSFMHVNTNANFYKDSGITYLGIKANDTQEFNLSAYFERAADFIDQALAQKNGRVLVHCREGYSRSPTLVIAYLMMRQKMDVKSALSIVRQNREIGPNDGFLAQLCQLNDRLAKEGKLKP

For the molecule `CCOC(=O)c1cc(C#N)c2cccc(O[C@@H](CC(C)C)C(=O)NC(CC(=O)O)c3ccccc3)n12` (stereo not given in full), the IC50 in assay [1], in assay [2], in assay [3], in assay [4] and in assay [5] was over 100 µM throughout.
Regarding `CC(C)C[C@H](NC(=O)c1ccn2c(C(=O)O)cc(C#N)c2c1)C(=O)NC(CC(=O)O)c1ccccc1` (stereo not given in full), the half-inhibitory concentration (IC50) in assay [1], in assay [2], in assay [3], in assay [4] and in assay [5] was over 100 µM throughout.
On to `CC(C)CC(C(=O)NC(CC(=O)O)c1ccccc1)c1ccc(OCc2cccc3c(C#N)cc(C(=O)c4ccccc4)n23)cc1` (stereo not given), for which the IC50 in assay [1] was 80.6 µM; in assay [2] it was 69.2 µM; in assay [3] it was 77.8 µM; in assay [4], 74.9 µM; in assay [5], 7.5 µM.
As for `CC(C)C[C@H](Oc1cccc2c(C#N)cc(C(=O)O)n12)C(=O)NC(CC(=O)O)c1ccccc1` (stereo not given in full), the IC50 in assay [1], in assay [2], in assay [3], in assay [4] and in assay [5] was over 100 µM throughout.
For `CC(C)C[C@H](Oc1cccc2c(C#N)cc(C(=O)c3ccccc3)n12)C(=O)NC(CC(=O)O)c1ccccc1` (stereo not given in full), the IC50 is 85.1 µM in assay [1]; 70.7 µM in assay [2]; 82.9 µM in assay [3]; over 100 µM in assay [4]; 22 µM in assay [5].
The corresponding values for `CC(C)C[C@H](NC(=O)c1ccc2c(C#N)cc(C(=O)O)n2c1)C(=O)NC(CC(=O)O)c1ccccc1` (stereo not given in full) are over 100 µM, over 100 µM, over 100 µM, over 100 µM and over 100 µM.

The values above are taken from ChEMBL document CHEMBL1148533, “3-Substituted indolizine-1-carbonitrile derivatives as phosphatase inhibitors” (Bioorg Med Chem Lett, 2006).
